STAT1 activator – increases IFN-gamma driven STAT1 reporter signal; activation (% of control), % at 5.5 µM; hit rate 2.6% among 200,000; NIH 3T3 STAT1-luciferase reporter, luminescence; 100% = IFN-gamma alone, no compound; AID 932;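 active = activation above the screen-wide mean activation plus 3 SD, cut at about 130% in these data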;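 note: raw ratio to IFN-gamma control signal so 100% means no change and 0% no light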
STAT3 blocker – STAT3 signaling inhibition | AID 862 | U3A cells, IL-6 STAT3-luciferase reporter, luminescence; host cell line lacks STAT1 | inhibition, % at 5.5 µM | hit rate 0.89% among 190,000;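 active = inhibition above the mean inhibition across all screened compounds plus 3 SD, cut at about 44% in these data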;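 note: 0% = DMSO only wells and 100% = 100 µM nifuroxazide control wells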
APP 5'UTR act – activates APP 5'UTR luciferase reporter; AID 1276; hit rate 1% among 190,000; activation, % at 2 µM; SH-SY5Y APP 5'UTR luciferase reporter, luminescence; zero percent = DMSO vehicle wells;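 active = activation above a set limit, based on mean plus 3 SD of controls, cut at about 140% in these data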
STAT3 act – increases IL-6 driven STAT3 reporter signal; AID 871; U3A cells, IL-6 STAT3-luciferase reporter, luminescence; 100% = signal with IL-6 EC80 alone; hit rate 0.91% among 190,000; activation (% of control), % at 5.6 µM;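 active = activation above the screen-wide mean of compound activation plus 3 SD, cut at about 130% in these data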;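 note: 0% = background luminescence of wells with medium and substrate only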
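System – human U3A cells carrying STAT3-luciferase construct · Probe or stimulus – Interleukin-6, 33 ng/mL · Schedule – compound 1 h, then IL-6 6 h at 37 °C · Signal – luminescence from STAT3-driven luciferase reporter · Evaluation – percent of IL-6-only median luminescence · Benchmarks – IL-6-only high control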
STAT1 blocker – STAT1 signaling inhibition; NIH 3T3 STAT1-luciferase reporter, IFN-gamma, luminescence; inhibition, % at 5.5 µM; hit rate 0.35% among 200,000; AID 920;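 active = inhibition above a set limit, the mean inhibition across all tested compounds plus 3 SD, cut at about 34% in these data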;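 note: 0% = IFN-gamma with DMSO and 100% = IFN-gamma with 300 µM nifuroxazide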
NF-kB expr up – compounds increasing NF-kB expression in human neuronal cells; hit rate 1.6% among 190,000; fold change at 12.5 µM; NF-kB reporter expression; hits give high values; in the data active = fold change above about 3.3
* = called active by the depositor; / = not tested or not shown. Sampled rows, rich in hits. Any-hit rate of the full collection: about 4.9%.

SMILES	STAT1 activator	STAT3 blocker	APP 5'UTR act	STAT3 act	STAT1 blocker	NF-kB expr up
CCCCOc1ccc(-c2nc(-c3cccnc3)no2)cc1	128	-4	175*	107	-29	5.2*
C=CCOC(=O)c1[nH]c2c(c1C)C(=O)CC(c1ccco1)C2 (configuration not stated)	97	-36	-97	130	5	4.7*
CC1CCN(c2ccccc2NC(=O)c2ccc(C#N)cc2F)CC1	105	9	17	93	-5	1.7
O=C(O)C1Cc2[nH]cnc2C(c2cccc([N+](=O)[O-])c2)N1 (configuration not stated)	106	-1	4	106	-7	1.2
Cc1ccc(C(=O)NC(=S)NCC2CCCO2)cc1[N+](=O)[O-] (configuration not stated)	98	7	-10	102	2	1.1
O=C(c1ccc2c(c1)OCCO2)N1CCCC(CNS(=O)(=O)c2cccs2)C1 (configuration not stated)	100	10	7	97	-2	1.1
O=C1/C(=C\c2ccc([N+](=O)[O-])cc2)CCc2ccccc21	100	-1	136*	105	0	1.3
CCOC(=O)CNC(=O)CSc1nnc(NC(=O)c2ccc(C)cc2)s1	44	72*	37	39	59*	2.8
CC(C)Cn1c(/C=C/c2ccccc2)nc2ccccc21	136*	4	49	98	-40	2.1
COCCCN=C1NN=C(c2cc(C)n(-c3ccccc3F)c2C)CS1	58	52*	187*	58	45*	1.8
CCOc1ccc(OCc2cccc(C(=O)N3CCOCC3)c2)cc1	24	96*	-48	17	82*	3.4*
O=C(CSc1nnc(-c2ccccc2NC(=O)c2ccccc2)o1)OC1CCCCC1	108	4	4	99	-9	/
O=C(NC(=S)N1CCCc2ccccc21)c1ccc([N+](=O)[O-])cc1	107	8	-3	102	-11	0.74
Cc1[nH]c2ccccc2c1CC(=O)O	99	-34	8	133*	1	0.88
O=C(Nc1cccn2ncnc12)c1ccc(Cl)cc1Cl	91	22	-4	83	10	1
CCc1ccc(OCc2cnc(Cl)s2)cc1	131*	9	6	94	-33	1.5
O=C(/C=C/c1cccc(Br)c1)N1CCN(c2ccccn2)CC1	106	-3	2	108	-7	0.86
CCCCNC(=O)N1CCc2ccccc2C1	106	2	9	103	-7	1.5
COc1ccc(OC)c([C@@H]2OCCC=C[C@H]2C)c1	100	-4	3	101	0	1.2
COc1ccc(C(=O)Nc2cccc(N(C)S(C)(=O)=O)c2)cc1OC	115	-7	27	108	-18	1.7
CCOC(=O)c1nc(NCc2ccccc2F)c2ccccc2n1	98	6	14	98	1	1
CC(=O)Nc1ccc(N=Cc2c(O)c(C(=O)Nc3ccccc3)cc3ccccc23)cc1	89	-46	7	145*	11	1.1
C/C(=N/NC(=O)c1ccoc1C)c1ccc(N2CCOCC2)cc1	146*	4	202*	99	-51	1.8
Cc1cc(C(=O)COC(=O)c2ccc(N)c([N+](=O)[O-])c2)c(C)n1-c1ccc2c(c1)OCO2	86	24	-3	81	16	0.86
O=C(N/N=C/c1ccc([N+](=O)[O-])cc1)c1[nH]ncc1Br	131*	16	94	90	-36	1.6
SMILES	STAT1 activator	STAT3 blocker	APP 5'UTR act	STAT3 act	STAT1 blocker	NF-kB expr up
On1nnc2c3ccccc3c3ccccc3c21	94	4	11	100	4	1
COc1ccc(-c2ocnc2C(=O)N2CCN(C(c3ccccc3)c3ccccc3)CC2)cc1	94	-1	6	102	5	1.1
c1ccc(-c2cc3c(nn2)CCc2nonc2-3)cc1	104	26	10	80	-5	1.2
CC1=C/C(=N\OS(=O)(=O)c2ccccc2)C(C)=CC1=O	100	9	-95	91	-1	9.8*
O=C(NCC(c1ccco1)N1CCN(c2ccccc2)CC1)c1ccc2c(c1)OCO2 (configuration not stated)	90	21	3	90	9	1.2
CCN(CC)S(=O)(=O)c1cc(C(=O)OCC(=O)Nc2cccc(Br)c2)ccc1F	98	-8	-1	105	3	0.97
COc1ccc(NC(=O)/C=C/c2ccc(F)cc2)cn1	136*	7	19	96	-40	2
O=C(CCc1nnc(CCC2CCCCC2)o1)NCCc1cccnc1	102	2	15	102	-4	0.93
CCOC(=O)CC1C(=O)NCCN1Cc1cccs1 (configuration not stated)	100	1	1	103	-3	1.5
O=C(N/N=C/c1ccc2c(c1)OCO2)c1ccc2c(c1)OCCO2	116	-13	70	109	-17	2.9
COC(=O)C1C(=O)c2c([nH]c(C(=O)OC3CCCC3)c2C)CC1C (configuration not stated)	144*	-9	109	108	-57	3.4*
Cc1nc2sc(C(=O)Nc3ccccc3)c(N)c2c(C)c1[N+](=O)[O-]	126	-28	168*	128	-25	1.7
COc1ccc(-c2csc(NC(=S)NC(=O)/C=C/c3ccco3)n2)cc1OC	96	3	-75	100	4	1.3
O=C(CSc1ccccn1)N/N=C/C=C/c1ccccc1	109	-15	-3	113	-10	1.4
CCC(=NCc1ccc(Cl)c(Cl)c1)c1nc(-c2ccco2)oc1O	100	-8	0	108	-1	1.3
COc1ccc(OC)c(NC(=O)c2ccccc2N(Cc2ccccc2)S(C)(=O)=O)c1	99	-12	-4	110	2	1
CC(=C/c1ccco1)/C=N/N1CCN(c2ccccc2)CC1	128	11	66	94	-31	3.9*
O=C(NCCc1ccccc1)NC1CCCCC1	124	-11	38	111	-26	3.4*
CC(C)N(Cc1nccn1C)C(=O)CCc1nnc(CCCc2ccccc2)o1	137*	-8	44	112	-40	2.7
Cc1cc(C)nc(Nc2n[nH]c(-c3ccccc3C)n2)n1	135*	11	94	91	-38	2.7
Cc1ccc(-n2[nH]c(C)c(/C=N/Nc3ccc([N+](=O)[O-])cc3[N+](=O)[O-])c2=O)cc1C	84	14	-26	87	17	0.77
CN(C)c1oc(-c2ccccc2F)nc1C#N	104	21	18	87	-4	0.95
c1ccc2nc(-c3ccc(N4CCOCC4)cc3)ccc2c1	38	99*	/	22	68*	2.4
CCOC(=O)c1ccc(NC(=O)C(C)Sc2nc(O)c(-c3ccccc3)c(=O)[nH]2)cc1 (configuration not stated)	98	11	20	96	1	0.9
O=C(NC(=S)N1CCN(c2ccc([N+](=O)[O-])cc2)CC1)c1ccc(F)cc1	101	15	10	89	-1	1.2
COc1cc2cc(CN(Cc3cccnc3)C(=O)Nc3ccccc3F)c(=O)[nH]c2cc1OC	96	2	-8	101	2	0.94
COc1ccc(Br)cc1/C=N/Nc1cccc(C(=O)O)c1	108	-10	18	104	-9	1.8

Screening results deposited in PubChem BioAssay by several laboratories.
